Reference: ChEMBL document CHEMBL1134638, “Synthetic 2-aroylindole derivatives as a new class of potent tubulin-inhibitory, antimitotic agents” (J Med Chem, 2001)
pIC50: −log10 of the molar value. Values after ≈ are worked out from the molar mass of the structure shown.

Columns and labels:
[1] = tested on: HeLa; assay: In vitro inhibitory activity against HeLa/KB cells using XTT proliferation assay.; format: functional, cell-based; settings: Homo sapiens
Outline: (§1)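 XTT proliferation assay measuring cellular metabolic activity after 48 h incubation with compound. Compounds dissolved in DMSO at 1 mg/mL stock. IC50 or estimates obtained by nonlinear regression. Each experiment at least in duplicate.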

[2] = tested on: SK-OV-3; assay: In vitro inhibitory activity against SK-OV-3 cells using XTT proliferation assay.; format: functional, cell-based; settings: Homo sapiens; outline: as §1
[3] = biological target: Tubulin beta chain (Bos taurus, UniProt Q6B856); assay: Inhibition of tubulin polymerization.; format: functional
Sequence of Tubulin beta chain (Q6B856 whole entry): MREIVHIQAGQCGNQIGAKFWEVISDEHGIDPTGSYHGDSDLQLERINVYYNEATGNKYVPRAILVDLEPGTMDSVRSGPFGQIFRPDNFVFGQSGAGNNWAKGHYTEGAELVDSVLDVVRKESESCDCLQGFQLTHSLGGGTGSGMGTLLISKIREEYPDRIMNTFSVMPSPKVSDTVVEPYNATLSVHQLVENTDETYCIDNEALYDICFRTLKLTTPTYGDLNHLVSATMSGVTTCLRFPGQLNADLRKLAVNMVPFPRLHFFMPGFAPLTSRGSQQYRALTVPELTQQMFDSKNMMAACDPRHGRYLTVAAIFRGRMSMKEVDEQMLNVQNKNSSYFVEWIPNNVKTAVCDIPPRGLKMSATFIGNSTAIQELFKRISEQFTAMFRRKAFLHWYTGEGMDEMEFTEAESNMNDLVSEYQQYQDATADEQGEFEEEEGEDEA

[4] = tested on: Tumor Cell line; assay: Mean cytotoxicity against a panel of human tumor cell lines; format: functional
Outline: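 Modified propidium iodide assay quantifying dead cells by DNA/RNA staining, run on a human tumor cell panel (breast, colon, stomach, lung, melanoma, ovary, renal, soft tissue lines). Growth inhibition expressed as % T/C; IC70 per line from concentration-viability plots. Mean IC70 is the geometric mean across lines; unreached values set to the lowest or highest concentration tested.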

| SMILES | pIC50 [1] | pIC50 [2] | pIC50 [3] | IC70 [4] [µg/mL] |
| --- | --- | --- | --- | --- |
| COc1ccc2[nH]c(C(=O)c3cccc([N+](=O)[O-])c3)cc2c1 | 7.00 | 7.00 | 6.07 | 1.4 (≈ 4.73 µM) |
| COc1ccc2c(c1)cc(C(=O)c1ccccc1)n2CCN1CCOCC1 |  |  |  | 2.95 (≈ 8.09 µM) |
| COc1ccc2[nH]c(C(=O)c3cccc(F)c3)cc2c1 | 7.59 | 7.82 | 6.41 |  |
| COc1ccc2[nH]c(C(=O)c3cccc(C(F)(F)F)c3)cc2c1 | 7.52 | 7.52 | 5.82 |  |
| COc1ccc2[nH]c(C(=O)c3ccccc3C)cc2c1 | 5.92 | 6.42 | 5.32 |  |
| COc1ccc2[nH]c(C(=O)c3cccc([N+](=O)[O-])c3C)cc2c1 | < 4.99 | < 4.99 | < 5.00 |  |
| COc1ccc2[nH]c(C(=O)c3cccc4ccccc34)cc2c1 |  |  |  | 0.88 (≈ 2.92 µM) |
| COc1ccc2[nH]c(C(=O)c3ccccc3N)cc2c1 | 5.42 | 5.42 | 5.17 | 1.44 (≈ 5.41 µM) |
| CCc1ccc(C(=O)c2cc3cc(OC)ccc3[nH]2)cc1 | 5.05 | 4.94 | < 5.00 |  |
| COc1ccccc1C(=O)c1cc2ccccc2[nH]1 | < 4.90 | < 4.90 | < 5.00 |  |
| COc1cccc(C(=O)c2cc3cc(C)ccc3[nH]2)c1 | < 4.92 | < 4.92 | < 5.00 |  |
| COc1ccc2[nH]c(C(=O)c3ccc(F)cc3)cc2c1 | 5.25 | 5.13 |  |  |
| COc1ccc2[nH]c(C(=O)c3ccc(OC)c(OC)c3)cc2c1 | 5.88 | 5.79 | 6.09 |  |
| CCCC(=O)Oc1cccc(C(=O)c2cc3cc(OC)ccc3[nH]2)c1 | 6.57 | 6.62 | 6.07 |  |
| COc1ccc2[nH]c(C(=O)c3cc(C)ccc3C)cc2c1 | 6.14 | 6.14 | 5.28 |  |
| COc1ccc2[nH]c(C(=O)c3ccccc3F)cc2c1 | 6.43 | 6.13 | 6.00 |  |
| COc1ccc2[nH]c(C(=O)c3ccccc3[N+](=O)[O-])cc2c1 | < 5.00 | < 4.97 | < 5.00 |  |
| COc1cc2c(c(OC)c1OC)-c1ccc(OC)c(=O)cc1[C@@H](NC(C)=O)CC2 [COLCHICINE] | 7.64 | 7.70 |  |  |

Second part, led by results:

| pIC50 [1] | pIC50 [2] | pIC50 [3] | SMILES | IC70 [4] [µg/mL] |
| --- | --- | --- | --- | --- |
| 4.94 | 4.94 | < 5.00 | COc1ccc2[nH]c(C(=O)c3cccc(N)c3C)cc2c1 |  |
| 7.23 | 7.06 | < 5.00 | COc1ccc2[nH]c(C(=O)c3ccc(OC)c(OC)c3OC)cc2c1 | 0.73 (≈ 2.14 µM) |
| 6.04 | 6.04 | 5.37 | COc1ccc2[nH]c(C(=O)c3ccc(Br)cc3)cc2c1 | 2.56 (≈ 7.75 µM) |
| < 5.01 | < 5.01 | < 5.00 | COc1ccc2[nH]c(C(=O)c3cccc(OC)c3[N+](=O)[O-])cc2c1 |  |
| 6.57 | 6.68 | 5.77 | COc1ccc2[nH]c(C(=O)c3cccc(OC(F)(F)F)c3)cc2c1 |  |
| 6.66 | 6.66 | 6.18 | COc1ccc2[nH]c(C(=O)c3cccc(O)c3)cc2c1 |  |
| < 4.98 | < 4.98 | < 5.00 | COc1ccc2[nH]c(C(=O)c3c(F)cccc3Cl)cc2c1 |  |
| 5.19 | 5.49 | < 5.00 | COc1ccc2[nH]c(C(=O)c3cccc(OC)c3OC)cc2c1 |  |
| 5.46 | 5.76 | 5.30 | COc1ccc2[nH]c(C(=O)c3ccc(Cl)cc3)cc2c1 |  |
| < 4.96 | < 4.96 | < 5.00 | CCCc1ccc(C(=O)c2cc3cc(OC)ccc3[nH]2)cc1 |  |
| 6.47 | 6.64 | 6.00 | COc1ccc2[nH]c(C(=O)c3cccc(N)c3)cc2c1 |  |
| 6.42 | 5.73 | 5.82 | COc1ccc2[nH]c(C(=O)c3ccc(C)cc3)cc2c1 |  |
| 7.72 | 7.72 | 6.09 | COc1cc(OC)cc(C(=O)c2cc3cc(OC)ccc3[nH]2)c1 |  |
